Rows were chosen to be rich in hits. Some 2.3% of all compounds tested hit in one or more screens of this group.
TRPC4 block: inhibitors of mouse TRPC4 channel, primary screen, Fluo4 calcium, HEK293 TRPC4beta/mu-opioid cells; DAMGO-evoked Fluo4 calcium flux; active compounds read low; B-score at 10 µM; hit rate 0.39% among 300,000;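 active = B-score over 3 SD under the library average, no early fluorescence shift, positive overall ratio signal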
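Test system – stable TRPC4beta/mu-opioid receptor HEK293 cells · Probe or stimulus – DAMGO, a submaximal dose followed by a maximal one · Dosing – one concentration per compound · Signal – Fluo4 calcium fluorescence by kinetic imaging, 5 s 1 Hz baseline · Evaluation – per-well B score of integrated baseline-normalized Fluo4 ratio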
TRPC6 inh: mouse TRPC6 channel inhibitors, primary screen, cell-based, HEK293, membrane potential dye; B-score at 10 µM; Short transient receptor potential channel 6 (Mus musculus), Q61143; AID 2553, 2010; hit rate 1.1% among 310,000; ACh-evoked depolarization; active compounds read low;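 active = B-score under library mean minus 3 SD, initial fluorescence not abnormally high, positive integrated signal ratio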;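 note: B-score derived from integrated fluorescence ratio over the kinetic read; more negative B-score means stronger inhibition of depolarization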
Target sequence (Q61143 whole entry, looked up): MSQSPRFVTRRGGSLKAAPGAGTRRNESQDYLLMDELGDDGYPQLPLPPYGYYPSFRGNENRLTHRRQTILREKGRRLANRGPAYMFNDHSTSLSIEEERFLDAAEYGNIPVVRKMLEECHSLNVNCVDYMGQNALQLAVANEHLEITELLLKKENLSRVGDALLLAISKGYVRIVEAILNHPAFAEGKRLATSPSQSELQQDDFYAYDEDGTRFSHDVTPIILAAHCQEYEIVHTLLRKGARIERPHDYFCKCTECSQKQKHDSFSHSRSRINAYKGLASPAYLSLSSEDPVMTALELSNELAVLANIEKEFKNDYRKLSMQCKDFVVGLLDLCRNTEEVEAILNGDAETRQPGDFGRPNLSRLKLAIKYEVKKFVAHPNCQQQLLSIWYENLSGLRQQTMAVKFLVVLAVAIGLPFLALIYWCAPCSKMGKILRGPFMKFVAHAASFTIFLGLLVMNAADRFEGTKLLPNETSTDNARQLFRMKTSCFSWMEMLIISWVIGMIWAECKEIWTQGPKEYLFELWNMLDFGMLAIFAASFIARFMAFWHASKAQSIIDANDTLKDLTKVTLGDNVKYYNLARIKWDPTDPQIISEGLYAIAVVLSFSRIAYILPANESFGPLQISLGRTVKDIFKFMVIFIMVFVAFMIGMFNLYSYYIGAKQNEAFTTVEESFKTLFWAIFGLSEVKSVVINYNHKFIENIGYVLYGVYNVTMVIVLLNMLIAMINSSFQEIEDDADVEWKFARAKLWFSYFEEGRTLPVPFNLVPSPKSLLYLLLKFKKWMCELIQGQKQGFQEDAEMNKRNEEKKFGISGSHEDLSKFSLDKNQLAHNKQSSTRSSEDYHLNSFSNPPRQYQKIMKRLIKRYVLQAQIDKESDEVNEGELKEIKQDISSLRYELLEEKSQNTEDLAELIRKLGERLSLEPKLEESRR
TRPC4 PAM: positive allosteric modulators of TRPC4, primary screen, cell-based, mouse TRPC4beta, HEK293 mu-opioid, Fluo-4 calcium; Short transient receptor potential channel 4 (Mus musculus), Q9QUQ5; DAMGO EC20, Fluo-4 Ca2+ flux; active compounds read high; AID 2227, 2009; hit rate 0.42% among 310,000; B-score at 10 µM;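 active = B-score of calcium response area above 5 SD of library B-scores, with initial fluorescence ratio within 5 SD of library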
TRPC6 activator: mouse TRPC6 channel activators, primary screen, cell-based, HEK293, membrane potential dye; Short transient receptor potential channel 6 (Mus musculus), Q61143; HEK293-TRPC6 membrane potential dye fluorescence; active compounds read high; B-score at 10 µM; hit rate 0.13% among 310,000; AID 2550, 2010;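 active = B-score of the integrated fluorescence ratio above library mean plus 3 SD, and starting fluorescence ratio within library mean plus 5 SD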;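 note: higher score means more depolarization so channel activation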
TRPC4 agonist: activators of mouse TRPC4 channel, primary screen, Fluo4 calcium, HEK293 TRPC4beta/mu-opioid cells | AID 2237, 2010 | B-score at 10 µM | Fluo4 calcium fluorescence; active compounds read high | hit rate 0.49% among 310,000;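 active = B-score above 5 SD of library B-scores, and initial fluorescence ratio not above library mean plus 5 SD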;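 note: positive B-score marks a calcium rise read as TRPC4 activation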
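Material: TRPC4beta and mu-opioid receptor HEK293 stable cells | Incubation: 45 min room-temperature Fluo4 loading, 110 s read | Detection: Kinetic Fluo4 calcium fluorescence | Measure: Integrated baseline-normalised fluorescence ratio, converted to per-well B score | Benchmarks: Low control buffer alone, high control maximal DAMGO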
TRPC4 spec 2: mouse TRPC4 off-target activity of TRPC6 inhibitors, second screen; HEK293 TRPC4/MOR, membrane potential dye fluorescence; channel activated by saturating DAMGO dose; hit rate 42% among 920; shares compounds with TRPC6 inh; inhibition, % at 10 µM;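 active = compounds whose fluorescence signal differed from control wells by over 3 SD, either direction, in both duplicate plates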
TRPC4 spec: mouse TRPC4 modulation by TRPC6 hits, confirmation, selectivity assay for TRPC6 inhibitor project, cell-based, HEK293 TRPC4/mu-opioid, membrane potential dye. shares compounds with TRPC6 inh. membrane potential fluorescence. activity change, negative = inhibition, % at 10 µM. hit rate 61% among 920. AID 2777, 2010;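 active = rise or fall in signal beyond 3 SD of buffer-only wells in both replicate plates, either sign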;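 note: integrated kinetic ratio of fluorescence range over baseline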
HEK293 MPD ctr 2-1: nonspecific membrane potential effects, parental HEK293, confirmation, counter-screen for TRPC6 inhibitor project, cell-based, second counter screen; shares compounds with TRPC6 inh; parental HEK293 membrane potential dye fluorescence; maximal acetylcholine challenge after compound addition; signal change vs control, % at 10 µM; hit rate 31% among 920;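 active = membrane potential signal moving either way by over 3 SD of the maximum-effect control, in both duplicate plates, meaning non-specific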
HEK293 MPD ctr-1: membrane potential modulation in parental HEK293, confirmation, counter-screen for TRPC6 inhibitor project, cell-based | AID 2780, 2010 | membrane potential signal change, % at 10 µM | shares compounds with TRPC6 inh | parental HEK293 membrane potential dye fluorescence | hit rate 60% among 920;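 active = membrane potential signal shifting up or down by more than 3 SD of buffer-only wells, on both duplicate plates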
HEK293 MPD ctr-2: parental HEK293 membrane potential modulation, confirmation, counter-screen for TRPC6 modulator project, cell-based; shares compounds with TRPC6 inh; membrane potential dye fluorescence; membrane potential signal change, % at 10 µM; hit rate 51% among 2,400;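 active = membrane potential signal moves up or down beyond 5 SD from buffer-only wells, on both duplicate plates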
HEK293 MPD ctr 2-2: second counter-screen for TRPC6 modulators: effect in parental HEK293 cells. shares compounds with TRPC6 inh. membrane potential dye fluorescence; after compound, maximal acetylcholine stimulation. inhibition, % at 10 µM. hit rate 14% among 2,400;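 active = membrane potential signal drops by more than 5 SD from the mean control signal, in both duplicate plates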
TRPC4 ctr mod: TRPC4 modulation by TRPC6 hit compounds, confirmation, selectivity assay for TRPC6 modulator project, cell-based, HEK293 TRPC4/mu-opioid, membrane potential dye, mouse. shares compounds with TRPC6 inh. membrane potential fluorescence. percent change from control (negative = decrease, positive = increase), % at 10 µM. hit rate 69% among 2,400;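 active = membrane potential signal moved up or down beyond 5 SD of buffer control wells, in both duplicate plates, actives on both sides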
TRPC4 ctr inh 2: second selectivity test of TRPC6 modulators against mouse TRPC4 | hit rate 55% among 2,400 | inhibition, % at 10 µM | HEK293 TRPC4/mu-opioid, membrane potential dye fluorescence; stimulated with maximal-effect DAMGO | shares compounds with TRPC6 inh;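 active = drop in membrane potential signal beyond 5 SD of the control wells in both duplicate plates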;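 note: TRPC4 counter screen for TRPC6 hits run under conditions tuned for TRPC6 not TRPC4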
TRPC6 block conf: mouse TRPC6 channel inhibitors, confirmation, HEK293 cells, membrane potential dye, duplicate. shares compounds with TRPC6 inh. ACh-evoked depolarization. inhibition, % at 10 µM. hit rate 43% among 3,300. AID 488960, 2010;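 active = fluorescence ratio falls more than 5 SD below the full-stimulation control mean, in both duplicate runs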;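 note: integrated fluorescence ratio of peak minus minimum over baseline after agonist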
TRPC6 act confirm: mouse TRPC6 channel activators, confirmation, HEK293 cells, membrane potential dye, duplicate | shares compounds with TRPC6 inh | activation, % at 10 µM | hit rate 11% among 2,800 | HEK293-TRPC6 membrane potential dye fluorescence, FDSS | AID 488961, 2010;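 active = ratio signal rise beyond 5 SD above unstimulated control wells' mean, seen in both duplicate runs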
A number is an active result; – = inactive; · = no result given; + = active, no number.

SMILES	TRPC4 block	TRPC6 inh	TRPC4 PAM	TRPC6 activator	TRPC4 agonist	HEK293 MPD ctr-2	HEK293 MPD ctr 2-2	TRPC4 ctr mod	TRPC4 ctr inh 2	TRPC6 block conf	TRPC6 act confirm	others
O=C(COC(=O)CCSc1ccc(Cl)cc1)NCc1ccco1	–	–	–	–	–	·	·	·	·	·	·
O=C(Cc1cccc2ccccc12)Nc1ccc(O)cc1C(=O)O	–	–	–	–	–	·	·	·	·	·	·
Cc1ccc(S(=O)(=O)Nc2cccc(C(=O)NCc3ccc(S(N)(=O)=O)cc3)c2)cc1	–	–	–	–	–	·	·	·	·	·	·
C[n+]1cccc2ccc3c(c21)OC(N)=C(C#N)C3c1ccccc1 (stereo not drawn)	–	-9.2	–	–	–	-284%	80%	-48%	60%	74%	–
CCN(CCO)C(=O)c1ccc2nc(Cc3cccc(Cl)c3)oc2c1	–	–	–	–	–	·	·	·	·	·	·
Cc1ccc(OC(=O)CCC(=O)Nc2ccc(S(=O)(=O)Nc3cc(C)on3)cc2)cc1	–	–	–	–	–	·	·	·	·	·	·
COCCNc1c2c(nc3c(-c4ccccc4)c(C)nn13)CCCC2	–	–	–	–	–	·	·	·	·	·	·
O=C1NC(=Nc2ccccc2Cl)S/C1=C\c1cc([N+](=O)[O-])ccc1O	–	–	–	34	82	+	–	380%	65%	–	658%
Cc1ccc(-c2c[n+](Cc3cccc(Cl)c3)c3n2CCC3)cc1	-6	-5.1	–	–	–	-147%	–	-24%	84%	–	–
Cc1ccc(C)c(NC(=O)CCc2nnc3ccc(N4CCCC4)nn23)c1	–	–	–	–	–	·	·	·	·	·	·
COC(=O)c1ccc(S(=O)(=O)N2CCCCCC2)n1C	–	-5.43	–	–	–	–	–	7.5%	–	–	–
COC(=O)c1sccc1NC(=O)c1ccc(OC)cc1	–	–	–	–	–	·	·	·	·	·	·
O=C(NC1CCCC1)c1noc2c1CCCCC2	–	-8	–	–	–	·	·	·	·	–	–	TRPC4 spec 2=–;TRPC4 spec=–;HEK293 MPD ctr 2-1=–;HEK293 MPD ctr-1=–
CSc1cccc(NC(=S)N2CCC(N(C)C3CCCCCC3)CC2)c1	–	-7.8	–	–	–	·	·	·	·	–	–	TRPC4 spec 2=58%;TRPC4 spec=–;HEK293 MPD ctr 2-1=–;HEK293 MPD ctr-1=0.9%
N#Cc1cc(-c2ccccc2)nc(N2CCNCC2)n1	–	-6.4	–	–	78	–	–	–	68%	65%	–
O=C(C[n+]1cc(-c2ccc(F)cc2)n2c1CCC2)N1c2ccccc2Sc2ccccc21	–	-7.9	–	–	–	–	–	–	–	70%	–
Cc1ccc(C(C(=O)NCc2ccc(F)cc2)N(Cc2ccco2)C(=O)c2snc(C(N)=O)c2N)o1 (stereo not drawn)	–	–	–	–	–	·	·	·	·	·	·
CS(=O)(=O)N(CC(=O)NCc1ccncc1)c1ccc(F)c(Cl)c1	–	–	–	–	–	·	·	·	·	·	·
Cc1ccn(CC(=O)NC2CCCN(Cc3ccc(CC(C)C)cc3)C2)n1 (stereo not drawn)	–	-5.8	–	–	145	112%	–	38%	–	–	·
CC(=O)c1ccc(Nc2cc(C)nc3c(C)cc(C)cc23)cc1	-6	-6.86	–	–	–	·	·	·	·	–	–	TRPC4 spec 2=–;TRPC4 spec=-20.6%;HEK293 MPD ctr 2-1=–;HEK293 MPD ctr-1=-327.0%
COc1ccc(/C=C2\SC(=S)N(CC3CCCO3)C2=O)cc1 (stereo not drawn)	–	–	–	–	–	·	·	·	·	·	·
c1csc(C2Nc3ccccc3-c3nc4ccccc4n32)c1 (stereo not drawn)	–	-6.6	–	–	–	·	·	·	·	–	–	TRPC4 spec 2=–;TRPC4 spec=9.1%;HEK293 MPD ctr 2-1=–;HEK293 MPD ctr-1=2.3%
Cc1ccc2c(c1)NC(=O)C(CC(=O)Nc1ccc(CN3CCC(C)CC3)cc1)O2 (stereo not drawn)	–	-8.5	–	–	–	·	·	·	·	79%	–	TRPC4 spec 2=–;TRPC4 spec=–;HEK293 MPD ctr 2-1=-4.5%;HEK293 MPD ctr-1=–
COCCOn1c(SCCOC)nc2ccccc2c1=O	–	–	–	–	–	·	·	·	·	·	·
CN(C)C(=O)c1c2c(nc3ccccc13)-c1ccccc1CC2	–	-5.7	–	–	–	–	–	–	–	–	–
Cc1cc(N2CCN(C(=O)c3ccco3)CC2)c2ccccc2n1	–	-6.4	–	–	–	-168.0%	–	-29.0%	28.5%	–	–
Cn1c(=O)c2c([nH]c(OCc3ccc(Cl)cc3Cl)[n+]2Cc2ccc(F)cc2)n(C)c1=O	–	–	–	–	–	·	·	·	·	·	·
COc1ccccc1/C=C/C=N/NC(=O)c1cccs1	–	–	–	–	–	·	·	·	·	·	·
O=C(c1cccs1)N1CCCC(c2nc3c(nnn3Cc3ccc(F)cc3)c(=O)[nH]2)C1 (stereo not drawn)	–	-7.5	–	–	–	·	·	·	·	–	–	TRPC4 spec 2=–;TRPC4 spec=–;HEK293 MPD ctr 2-1=–;HEK293 MPD ctr-1=–

Bioassay records (PubChem BioAssay)
